{"source": "paper PMC2233693", "about": "(The Journal of General Physiology, 2000)", "assay_type_in_all_cases": "biochemical", "key": {"[1]": {"molecular_target": "T1, E340G mutant bovine olfactory CNG channel (Bos taurus, UniProt Q03041, E340G)", "T1 sequence (Q03041 1-663 E340G)": "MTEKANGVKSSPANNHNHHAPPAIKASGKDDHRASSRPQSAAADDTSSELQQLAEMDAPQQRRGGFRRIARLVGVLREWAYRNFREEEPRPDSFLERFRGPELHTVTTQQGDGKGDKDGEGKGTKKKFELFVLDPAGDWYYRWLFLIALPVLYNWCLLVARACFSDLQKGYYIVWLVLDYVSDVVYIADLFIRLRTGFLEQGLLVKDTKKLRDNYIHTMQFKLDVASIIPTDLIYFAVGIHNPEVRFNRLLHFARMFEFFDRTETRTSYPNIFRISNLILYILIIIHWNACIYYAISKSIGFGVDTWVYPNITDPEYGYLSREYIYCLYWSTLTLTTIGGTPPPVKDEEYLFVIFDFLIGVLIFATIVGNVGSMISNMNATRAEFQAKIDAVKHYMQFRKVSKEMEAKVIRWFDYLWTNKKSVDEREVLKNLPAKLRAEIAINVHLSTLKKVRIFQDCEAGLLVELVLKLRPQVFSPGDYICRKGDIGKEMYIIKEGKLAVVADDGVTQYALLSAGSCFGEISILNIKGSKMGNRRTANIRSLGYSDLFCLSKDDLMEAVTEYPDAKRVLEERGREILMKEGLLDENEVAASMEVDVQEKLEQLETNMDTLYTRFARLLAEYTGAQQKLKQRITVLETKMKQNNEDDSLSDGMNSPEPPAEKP", "assay": "Divalent cation permeation, outside-out patches in bi-ionic conditions", "settings": "for reversal potential, V rev: internal Na", "summary_of_the_method": "(§1)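 Outside-out oocyte patches; the pipette held 1 mM cGMP and 110 mM NaCl. External 110 mM NaCl was replaced by 73.3 mM CaCl2 or MgCl2. From a 0 mV holding potential, 150-ms steps were given from −80 to +80 mV in 20-mV increments. I_Ca/I_Na was taken at −80 mV, and reversal potential under bi-ionic conditions (internal Na+, external divalent); mean ± SD.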"}, "[2]": {"molecular_target": "T2, wild-type bovine olfactory CNG channel (α3 subunit) (Bos taurus, UniProt Q03041)", "T2 sequence (Q03041 1-663)": "T1 sequence (Q03041 1-663 E340G) with G340E", "assay": "External Ca2+ blockage of single-channel current, outside-out patches", "settings": "for effect on single-channel current: 5 μM cGMP; for n (single-channel Ca2+ blockage): Fig. 7 patch", "summary_of_the_method": "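Outside-out oocyte patches with cGMP in the pipette (wild-type 5 μM, E340G 1 mM) and increasing external Ca2+. Single-channel currents at +80 and −80 mV, filtered at 2 kHz, sampled at 10 kHz. Amplitudes from all-points histograms (30 s) fitted with summed Gaussians, normalised to divalent-free current, Hill-fitted for Ki and n. Two further patches per channel type.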"}, "[3]": {"molecular_target": "T2, wild-type bovine olfactory CNG channel (α3 subunit)", "assay": "Blockage of macroscopic current by internal Ca2+, inside-out patches", "settings": "read-out: K i for internal Ca2+ blockage, +80 mV, 1 mM cGMP, average"}, "[4]": {"molecular_target": "T2, wild-type bovine olfactory CNG channel (α3 subunit)"}, "[5]": {"molecular_target": "T2, wild-type bovine olfactory CNG channel (α3 subunit)", "assay": "Divalent cation permeation, outside-out patches in bi-ionic conditions", "settings": "for reversal potential, V rev: internal Na", "summary_of_the_method": "as §1"}, "[6]": {"molecular_target": "T3, E340N mutant bovine olfactory CNG channel (Bos taurus, UniProt Q03041, E340N)", "T3 sequence (Q03041 1-663 E340N)": "T1 sequence (Q03041 1-663 E340G) with G340N", "settings": "for P max (+80 mV) / P max (−80 mV): cGMP"}, "[7]": {"settings": "−80 mV, external 73.3 mM CaCl2 vs 110 mM NaCl"}, "[8]": {"settings": "3 μM cGMP, +80 mV, amplitude histogram, Fig. 3"}, "[9]": {"settings": "100 μM cGMP, +80 mV, amplitude histogram, Fig. 3"}, "[10]": {"settings": "high level of current determined with respect to low level"}}, "note": "Residue numbers refer to the chain shown, from its start. Read-outs that look alike come from different tables or passages of the source."}
{"smiles": "[Ca+2]", "note": "[Ca^2+]", "values": [{"measurement": "reversal potential, V rev", "setting": "[1]; external Ca2+", "result": "24 ± 5", "unit": "mV"}, {"measurement": "I Ca/I Na", "setting": "[1]; [7]", "result": "0.16 ± 0.03"}, {"measurement": "effect on single-channel current", "setting": "[2]; 50 μM external Ca2+, −80 mV", "result": "partial blockage"}, {"measurement": "effect on single-channel current", "setting": "[2]; 1 mM external Ca2+, −80 mV", "result": "no current was detected"}, {"measurement": "n (single-channel Ca2+ blockage)", "setting": "[2]; +80 mV", "result": 1}, {"measurement": "n (single-channel Ca2+ blockage)", "setting": "[2]; −80 mV", "result": 1.1}, {"measurement": "Ki", "setting": "[3]", "result": "1000 ± 700", "unit": "µM"}, {"measurement": "effect of external Ca2+ on K 1/2 for cAMP or cGMP", "setting": "[4]; 1 mM Ca2+ in the patch pipette", "result": "did not significantly affect K 1/2"}, {"measurement": "reversal potential, V rev", "setting": "[5]; external Ca2+", "result": "25 ± 6", "unit": "mV"}, {"measurement": "I Ca/I Na", "setting": "[5]; [7]", "result": "0.049 ± 0.004"}]}
{"smiles": "[Mg+2]", "note": "[Mg^2+]", "values": [{"measurement": "reversal potential, V rev", "setting": "[1]; external Mg2+", "result": "45 ± 15", "unit": "mV"}, {"measurement": "reversal potential, V rev", "setting": "[5]; external Mg2+", "result": "45 ± 7", "unit": "mV"}]}
{"smiles": "Nc1nc2c(ncn2[C@@H]2O[C@@H]3COP(=O)(O)O[C@H]3[C@H]2O)c(=O)[nH]1", "note": "[cGMP]", "values": [{"measurement": "P closed", "setting": "[6]; [8]", "result": 0.765}, {"measurement": "P o,high", "setting": "[6]; [8]", "result": 0.015}, {"measurement": "P closed", "setting": "[6]; [9]", "result": 0.01}, {"measurement": "P o,high", "setting": "[6]; [9]", "result": 0.065}, {"measurement": "P o,low", "setting": "[6]; [9]", "result": 0.925}, {"measurement": "P max (+80 mV)", "setting": "[6]; [10]", "result": "0.10 ± 0.07"}, {"measurement": "P max (−80 mV)", "setting": "[6]; [10]", "result": "0.04 ± 0.01"}, {"measurement": "P max (+80 mV)", "setting": "[6]; low level of current", "result": "0.87 ± 0.02"}, {"measurement": "P max (−80 mV)", "setting": "[6]; low level of current", "result": "0.96 ± 0.01"}, {"measurement": "n(−80 mV), Hill coefficient", "setting": "[4]; cGMP", "result": "2.7 ± 0.2"}, {"measurement": "I(−80 mV)/I(+80 mV)", "setting": "[4]; cGMP-gated current", "result": "1.11 ± 0.03"}, {"measurement": "EC50", "setting": "[4]; read-out: K 1/2, cGMP, +80 mV", "result": "2.6 ± 0.6", "unit": "µM"}, {"measurement": "EC50", "setting": "[4]; read-out: K 1/2, cGMP, −80 mV", "result": "2.5 ± 0.5", "unit": "µM"}, {"measurement": "EC50", "setting": "[4]; read-out: K 1/2,cG, −80 mV, single patch, Fig. 1 fit", "result": 3.2, "unit": "µM"}, {"measurement": "n cG", "setting": "[4]; −80 mV, single patch, Fig. 1 fit", "result": 2.7}]}
